# Reference: publication PMC8179660 (Chemical Science, 2021)
# Target: T1, p300 (Homo sapiens, UniProt Q09472)
# T1 sequence (Q09472 1284-1673 limits assumed): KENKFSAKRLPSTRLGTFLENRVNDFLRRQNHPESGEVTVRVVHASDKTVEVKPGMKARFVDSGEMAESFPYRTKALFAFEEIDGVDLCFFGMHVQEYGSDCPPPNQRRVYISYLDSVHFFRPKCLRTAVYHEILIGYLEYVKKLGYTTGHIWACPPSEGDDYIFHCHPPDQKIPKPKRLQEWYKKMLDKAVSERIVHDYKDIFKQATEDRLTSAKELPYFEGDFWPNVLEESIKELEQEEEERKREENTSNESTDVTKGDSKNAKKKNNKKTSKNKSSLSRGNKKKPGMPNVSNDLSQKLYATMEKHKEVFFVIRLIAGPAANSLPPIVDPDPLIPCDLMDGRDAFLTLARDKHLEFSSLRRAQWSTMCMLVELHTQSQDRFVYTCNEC
# Test: radioactive acetyltransferase activity-based IC50 assay
# Format: biochemical
# In short: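 Test compounds came from a DNA-encoded peptide macrocycle library affinity selection against p300 using a poly-His/Ni-NTA magnetic bead binding system. They were resynthesized off-DNA, without the DNA tag, and tested for p300 inhibition in a radioactive acetyltransferase activity assay to derive IC50.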
compound,measurement,value
CC(C)C[C@H]1NC(=O)[C@@H](NC(=O)CCc2cccc([N+](=O)[O-])c2)Cc2ccc(cc2)SC[C@@H](C(N)=O)NC(=O)CC2(CCCCC2)CNC1=O [Compound 33-C],IC50,5.2 µM
